Published values from different studies.
Protocols differ between the studies behind these lines.
Target: Ribosomal protein S6 kinase beta-1 (RPS6KB1, Homo sapiens, UniProt P23443)

CC(C)S(=O)(=O)c1ccc2nccc(Nc3ccc4sc(C5CCCC5)nc4c3)c2c1  activity vs control (enzyme activity, inhibitor; 1 µM): 110%
COc1ccc2oc(-c3ccc4nc(N)oc4c3)c/c(=N\c3ccccc3NC(=O)CCN)c2c1  remaining binding (binding; 1 µM): 98%
Cc1cc(O)c(-c2ccc([C@@H](C)CN(C)C)cc2)c2c1[nH]c(=O)c1sccc12  inhibition (enzyme activity, inhibitor; 0.1 µM): -5.29%
C=CC(=O)N1CCC([C@@H]2CCNc3c(C(N)=O)c(-c4ccc(Oc5ccccc5)cc4)nn32)CC1  inhibition (enzyme activity, inhibitor; 1 µM): 1%
Cc1ccc(NC(=O)c2ccnc(C(F)(F)F)c2)cc1-c1cc(OCCO)nc(N2CCOCC2)c1  remaining binding (binding; 1 µM): 100%
CO[C@@H]1[C@H](N(C)C(=O)c2ccccc2)C[C@H]2O[C@]1(C)n1c3ccccc3c3c4c(c5c6ccccc6n2c5c31)C(=O)NC4  inhibition (enzyme activity, inhibitor; 1 µM): 36%
C[C@H]1CC[C@H](n2c3cnccc3c3cnc(Nc4ccc5c(n4)CCN(C(=O)CO)C5)nc32)CC1  remaining signal (cell-free assay; 1 µM): 78%
CCCCC(=O)Nc1ccc(-c2ccc3ncn(CCC)c(=O)c3c2)cn1  remaining binding (binding, competition with immobilised ligand; 0.5 µM): 98%
